# Published values pooled from the literature.
# Each line is one published result; the experiments were not run side by side.
# Target: Mitogen-activated protein kinase kinase kinase 11 (MAP3K11, Homo sapiens, UniProt Q16584)
SMILES,test,conditions,remaining binding
c1cncc(-c2cccc(Nc3nccc(NC4CCCCC4)n3)c2)c1,"binding, competition with immobilised ligand",10 µM,30%
O=C(NCC1CCOCC1)c1n[nH]cc1NC(=O)c1c(F)cccc1F,"binding, competition with immobilised ligand",1 µM,100%
O=C(Nc1ccc(Oc2ccc(F)cc2)cc1)N1CCc2ncccc2[C@H]1c1ccc(F)cc1,"cell-free assay, competition with immobilised ligand",1 µM,78%
COc1ncc2cc3ccccc3nc2c1C#N,"cell-free assay, competition with immobilised ligand",5 µM,86%
O=C(c1ccc(Nc2nccc(-c3cc4ccccc4s3)n2)cc1)N1CCC(N2CCCC2)CC1,"binding, competition with immobilised ligand",1 µM,57%
CCCOc1ccc([C@H]2[C@H](C(=O)O)[C@@H](c3ccc4c(c3)OCO4)CN2CC(=O)Nc2c(CC)cccc2CC)cc1,"cell-free assay, competition with immobilised ligand",1 µM,100%
CN(CCCC(F)(F)F)c1nccc(-c2cnn3ncccc23)n1,binding,1 µM,75%
FC(F)(F)c1ccc2c(c1)nc(-c1cccnc1)n2C1CC1,"cell-free assay, competition with immobilised ligand",1 µM,100%
CC1CCCN1c1nccc(-c2cnn3ncccc23)n1 (centres unmarked),binding,1 µM,100%
O=C(NCCCN1CCOCC1)c1ccc(Nc2ncc(Cl)c(-c3ccc(Cl)s3)n2)cc1,"binding, competition with immobilised ligand",1 µM,13%
C[C@H](c1cccc(C#N)c1)n1cc(Cl)cc(C(N)=O)c1=N,"cell-free assay, competition with immobilised ligand",1 µM,100%
c1cnn2ncc(-c3ccnc(N4CCC45COC5)n3)c2c1,binding,1 µM,100%
COc1cccc(CNC(=O)c2nc3scc(COCc4ccc(C(=O)O)cc4)c3c(=O)[nH]2)c1,"cell-free assay, competition with immobilised ligand",1 µM,100%
CCN1CCN(Cc2ccc(C(=O)Nc3ccc(C)c(Oc4ccc5c(c4)CC(=O)N5)c3)cc2C(F)(F)F)CC1,"binding, competition with immobilised ligand",1 µM,100%
N[C@@H]1CCN(c2nccc(-c3cnn4ncccc34)n2)C1,binding,1 µM,99%
COc1cnc(Nc2cccc(S(N)(=O)=O)c2)nc1N1CCN(c2ccccc2)CC1,"binding, competition with immobilised ligand",1 µM,76%
Cc1cnn2ncc(-c3ccnc(N(C)C)n3)c2c1,binding,1 µM,100%
O=C(NCc1ncc(C(F)(F)F)cc1Cl)c1ccc2c(c1)C1(CCS(=O)(=O)CC1)[C@H](C1CC1)N2S(=O)(=O)c1ccc(F)cc1,"cell-free assay, competition with immobilised ligand",1 µM,100%
CN(C)c1nccc(-c2cnn3ncccc23)n1,binding,1 µM,98%
O=C(c1ccc(Nc2ncc(Cl)c(-c3ccc(Cl)s3)n2)cc1)N1CCC(N2CCCC2)CC1,"binding, competition with immobilised ligand",1 µM,13%
